Calls of active or inactive are those of the source. The calls are words filed in the database; no cut-off is given here.
Tests used:
A2780 [1] = assay: Cytotoxicity against human A2780 cells after 72 hrs by MTT assay; format: functional, cell-based; settings: A2780, 72 h
[2] = tested on: A2780 CisR (Homo sapiens); assay: cells; settings: 72 h
Histone deacetylase [3] = assay: Inhibition of HDAC in cisplatin resistant human A2780 cells after 18 hrs by fluorescence assay; format: cell-based
Histone deacetylase [4] = assay: Inhibition of HDAC in human A2780 cells after 18 hrs by fluorescence assay; format: cell-based
A2780 [5] = assay: Cytotoxicity against human A2780 cells up to 100 uM after 72 hrs by MTT assay; format: functional, cell-based
Method in brief: (§1)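 A2780 or its cisplatin-resistant subclone A2780CisR, seeded 5000 cells/well, grown in RPMI 1640 with 10% FCS at 37 °C, 5% CO2. Compound exposure began 24 h after seeding and lasted 72 h. MTT (5 mg/mL in PBS) was added, formazan dissolved in DMSO, absorbance read at 544 and 690 nm. IC50 from four-parameter logistic fit, ≥3 experiments in triplicate.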

A2780 [6] = assay: Cytotoxicity against cisplatin resistant human A2780 cells up to 100 uM after 72 hrs by MTT assay; format: functional, cell-based; method in brief: as §1
Histone deacetylase [7] = assay: Inhibition of HDAC in cisplatin sensitive human CAL27 cells after 18 hrs by fluorescence assay; format: cell-based; settings: cal-27
Histone deacetylase 1 = Histone deacetylase 1 (Homo sapiens, UniProt Q13547); assay: Inhibition of human HDAC1 by fluorescence assay
Chain of Histone deacetylase 1 (Q13547 whole entry): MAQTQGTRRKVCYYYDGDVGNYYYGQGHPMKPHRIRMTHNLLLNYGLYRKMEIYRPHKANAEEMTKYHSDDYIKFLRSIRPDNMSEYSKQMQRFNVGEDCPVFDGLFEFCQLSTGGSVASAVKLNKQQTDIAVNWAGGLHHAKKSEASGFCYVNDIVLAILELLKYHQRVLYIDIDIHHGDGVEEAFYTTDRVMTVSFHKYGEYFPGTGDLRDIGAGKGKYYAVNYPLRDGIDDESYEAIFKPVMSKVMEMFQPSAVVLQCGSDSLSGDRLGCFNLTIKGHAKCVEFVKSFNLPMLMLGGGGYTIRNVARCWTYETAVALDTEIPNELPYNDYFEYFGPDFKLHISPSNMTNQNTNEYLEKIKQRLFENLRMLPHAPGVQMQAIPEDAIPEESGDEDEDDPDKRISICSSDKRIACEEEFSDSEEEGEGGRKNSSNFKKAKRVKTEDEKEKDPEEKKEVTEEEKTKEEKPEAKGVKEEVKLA

Histone deacetylase [8] = assay: Inhibition of HDAC in cisplatin resistant human MDA-MB-231 cells after 18 hrs by fluorescence assay; format: cell-based
Histone deacetylase 11 = target: T1, Histone deacetylase 11 (Homo sapiens, UniProt Q96DB2); assay: Inhibition of human HDAC11 by fluorescence assay
T1 sequence (Q96DB2 whole entry): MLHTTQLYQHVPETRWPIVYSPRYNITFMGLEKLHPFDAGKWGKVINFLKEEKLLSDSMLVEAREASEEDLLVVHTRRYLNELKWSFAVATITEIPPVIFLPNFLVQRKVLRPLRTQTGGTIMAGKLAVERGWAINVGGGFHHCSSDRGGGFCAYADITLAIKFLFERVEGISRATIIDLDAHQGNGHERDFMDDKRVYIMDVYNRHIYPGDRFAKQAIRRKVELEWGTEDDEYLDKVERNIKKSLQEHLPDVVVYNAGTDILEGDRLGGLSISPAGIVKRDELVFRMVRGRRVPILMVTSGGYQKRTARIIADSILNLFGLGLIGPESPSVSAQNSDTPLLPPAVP

Histone deacetylase 4 = Histone deacetylase 4 (Homo sapiens, UniProt P56524); assay: Inhibition of human HDAC4 by fluorescence assay
Chain of Histone deacetylase 4 (P56524 whole entry): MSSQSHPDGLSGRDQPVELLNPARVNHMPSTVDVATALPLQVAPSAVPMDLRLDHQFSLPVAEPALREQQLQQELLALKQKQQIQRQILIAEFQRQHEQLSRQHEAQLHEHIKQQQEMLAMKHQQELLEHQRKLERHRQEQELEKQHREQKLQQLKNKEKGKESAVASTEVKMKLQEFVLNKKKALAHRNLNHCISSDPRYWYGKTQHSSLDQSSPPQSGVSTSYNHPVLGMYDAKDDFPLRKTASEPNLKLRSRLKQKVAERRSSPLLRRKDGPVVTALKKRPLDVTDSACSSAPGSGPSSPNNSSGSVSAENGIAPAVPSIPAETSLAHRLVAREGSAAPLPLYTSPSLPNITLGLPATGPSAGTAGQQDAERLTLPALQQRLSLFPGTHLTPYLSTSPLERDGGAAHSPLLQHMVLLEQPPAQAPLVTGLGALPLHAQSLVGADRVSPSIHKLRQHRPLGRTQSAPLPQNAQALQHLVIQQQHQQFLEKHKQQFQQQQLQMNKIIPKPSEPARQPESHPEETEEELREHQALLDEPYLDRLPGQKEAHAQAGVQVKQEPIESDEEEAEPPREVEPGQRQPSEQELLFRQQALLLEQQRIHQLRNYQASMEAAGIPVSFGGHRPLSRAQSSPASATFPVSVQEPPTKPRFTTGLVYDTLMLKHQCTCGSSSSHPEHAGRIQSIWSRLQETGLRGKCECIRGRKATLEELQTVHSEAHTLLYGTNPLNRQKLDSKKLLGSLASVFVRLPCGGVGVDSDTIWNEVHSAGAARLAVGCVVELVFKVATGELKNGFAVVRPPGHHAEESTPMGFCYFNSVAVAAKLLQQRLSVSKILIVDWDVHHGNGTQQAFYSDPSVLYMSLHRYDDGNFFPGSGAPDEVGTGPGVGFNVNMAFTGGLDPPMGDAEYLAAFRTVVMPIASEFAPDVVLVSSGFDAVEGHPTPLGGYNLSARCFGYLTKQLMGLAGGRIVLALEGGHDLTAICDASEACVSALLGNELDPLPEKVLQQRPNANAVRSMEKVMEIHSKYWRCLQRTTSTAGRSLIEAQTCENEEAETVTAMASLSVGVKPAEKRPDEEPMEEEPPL

MDA-MB-231 [9] = assay: Cytotoxicity against cisplatin sensitive human MDA-MB-231 cells after 72 hrs by MTT assay; format: functional, cell-based; settings: MDA-MB-231, 72 h
Method in brief: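 MDA-MB-231 (parental), 10 000 cells/well, in DMEM with 15% FCS at 37 °C, 5% CO2. Compounds added 24 h after seeding for 72 h. MTT (5 mg/mL in PBS) was added, formazan dissolved in DMSO, absorbance read at 544 and 690 nm. IC50 from four-parameter logistic fit of ≥3 experiments in triplicate.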

KYSE-510 [10] = assay: Cytotoxicity against cisplatin sensitive human KYSE-510 cells after 72 hrs by MTT assay; format: functional, cell-based; settings: KYSE-510, 72 h
KYSE-510 [11] = assay: Cytotoxicity against cisplatin resistant human KYSE-510 cells after 72 hrs by MTT assay; format: functional, cell-based; settings: KYSE-510, 72 h
Histone deacetylase [12] = assay: Inhibition of HDAC in cisplatin sensitive human KYSE-510 cells after 18 hrs by fluorescence assay; format: cell-based
MDA-MB-231 [13] = assay: Cytotoxicity against cisplatin resistant human MDA-MB-231 cells after 72 hrs by MTT assay; format: functional, cell-based; settings: MDA-MB-231, 72 h
Histone deacetylase 5 = Histone deacetylase 5 (Homo sapiens, UniProt Q9UQL6); assay: Inhibition of human HDAC5 by fluorescence assay
Chain of Histone deacetylase 5 (Q9UQL6 whole entry): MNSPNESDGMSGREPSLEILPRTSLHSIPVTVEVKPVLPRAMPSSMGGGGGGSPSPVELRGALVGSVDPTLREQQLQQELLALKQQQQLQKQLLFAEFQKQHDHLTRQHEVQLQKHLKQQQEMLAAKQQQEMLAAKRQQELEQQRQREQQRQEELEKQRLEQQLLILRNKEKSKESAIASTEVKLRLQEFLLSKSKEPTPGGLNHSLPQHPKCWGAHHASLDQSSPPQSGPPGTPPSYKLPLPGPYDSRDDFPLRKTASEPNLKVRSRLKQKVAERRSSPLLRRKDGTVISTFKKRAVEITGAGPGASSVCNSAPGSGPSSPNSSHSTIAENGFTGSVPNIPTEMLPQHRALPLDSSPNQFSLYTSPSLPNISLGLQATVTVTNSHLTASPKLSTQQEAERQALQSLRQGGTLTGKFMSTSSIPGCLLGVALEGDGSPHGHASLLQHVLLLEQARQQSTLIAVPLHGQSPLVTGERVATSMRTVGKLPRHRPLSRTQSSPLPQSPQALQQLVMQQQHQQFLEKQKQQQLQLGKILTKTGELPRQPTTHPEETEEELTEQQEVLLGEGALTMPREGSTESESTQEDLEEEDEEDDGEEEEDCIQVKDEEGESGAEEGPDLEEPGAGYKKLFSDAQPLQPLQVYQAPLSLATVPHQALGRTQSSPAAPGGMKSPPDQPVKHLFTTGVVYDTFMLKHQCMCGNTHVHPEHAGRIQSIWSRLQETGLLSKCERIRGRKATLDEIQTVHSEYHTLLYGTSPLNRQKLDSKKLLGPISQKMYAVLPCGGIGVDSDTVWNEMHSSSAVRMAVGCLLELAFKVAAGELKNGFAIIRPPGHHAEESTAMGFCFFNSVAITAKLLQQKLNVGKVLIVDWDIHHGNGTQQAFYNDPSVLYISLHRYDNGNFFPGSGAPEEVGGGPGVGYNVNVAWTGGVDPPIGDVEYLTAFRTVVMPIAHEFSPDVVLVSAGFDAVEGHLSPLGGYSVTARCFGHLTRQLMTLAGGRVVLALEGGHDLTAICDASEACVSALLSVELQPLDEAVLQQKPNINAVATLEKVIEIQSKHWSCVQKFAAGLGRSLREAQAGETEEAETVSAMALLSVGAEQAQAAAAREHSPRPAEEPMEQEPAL

Histone deacetylase 2 = Histone deacetylase 2 (Homo sapiens, UniProt Q92769); assay: Inhibition of human HDAC2 by fluorescence assay
Chain of Histone deacetylase 2 (Q92769 whole entry): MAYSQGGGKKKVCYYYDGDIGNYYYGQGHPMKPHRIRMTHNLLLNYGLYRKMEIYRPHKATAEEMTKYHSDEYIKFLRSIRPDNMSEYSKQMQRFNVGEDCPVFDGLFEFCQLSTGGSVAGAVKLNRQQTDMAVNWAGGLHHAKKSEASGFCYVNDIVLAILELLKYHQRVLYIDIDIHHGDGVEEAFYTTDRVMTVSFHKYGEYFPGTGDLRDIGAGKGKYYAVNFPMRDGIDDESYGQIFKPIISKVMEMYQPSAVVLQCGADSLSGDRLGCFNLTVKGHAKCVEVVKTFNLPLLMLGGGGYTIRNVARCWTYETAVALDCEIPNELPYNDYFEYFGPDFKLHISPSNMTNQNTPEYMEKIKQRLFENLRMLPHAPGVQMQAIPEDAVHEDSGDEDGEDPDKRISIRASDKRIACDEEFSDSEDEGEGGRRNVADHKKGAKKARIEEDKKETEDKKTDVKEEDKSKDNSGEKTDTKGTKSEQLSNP

[14] = target: T2, Protein deacetylase HDAC6 (Homo sapiens, UniProt Q9UBN7); assay: Inhibition of human HDAC6 by fluorescence assay
T2 sequence (Q9UBN7 whole entry): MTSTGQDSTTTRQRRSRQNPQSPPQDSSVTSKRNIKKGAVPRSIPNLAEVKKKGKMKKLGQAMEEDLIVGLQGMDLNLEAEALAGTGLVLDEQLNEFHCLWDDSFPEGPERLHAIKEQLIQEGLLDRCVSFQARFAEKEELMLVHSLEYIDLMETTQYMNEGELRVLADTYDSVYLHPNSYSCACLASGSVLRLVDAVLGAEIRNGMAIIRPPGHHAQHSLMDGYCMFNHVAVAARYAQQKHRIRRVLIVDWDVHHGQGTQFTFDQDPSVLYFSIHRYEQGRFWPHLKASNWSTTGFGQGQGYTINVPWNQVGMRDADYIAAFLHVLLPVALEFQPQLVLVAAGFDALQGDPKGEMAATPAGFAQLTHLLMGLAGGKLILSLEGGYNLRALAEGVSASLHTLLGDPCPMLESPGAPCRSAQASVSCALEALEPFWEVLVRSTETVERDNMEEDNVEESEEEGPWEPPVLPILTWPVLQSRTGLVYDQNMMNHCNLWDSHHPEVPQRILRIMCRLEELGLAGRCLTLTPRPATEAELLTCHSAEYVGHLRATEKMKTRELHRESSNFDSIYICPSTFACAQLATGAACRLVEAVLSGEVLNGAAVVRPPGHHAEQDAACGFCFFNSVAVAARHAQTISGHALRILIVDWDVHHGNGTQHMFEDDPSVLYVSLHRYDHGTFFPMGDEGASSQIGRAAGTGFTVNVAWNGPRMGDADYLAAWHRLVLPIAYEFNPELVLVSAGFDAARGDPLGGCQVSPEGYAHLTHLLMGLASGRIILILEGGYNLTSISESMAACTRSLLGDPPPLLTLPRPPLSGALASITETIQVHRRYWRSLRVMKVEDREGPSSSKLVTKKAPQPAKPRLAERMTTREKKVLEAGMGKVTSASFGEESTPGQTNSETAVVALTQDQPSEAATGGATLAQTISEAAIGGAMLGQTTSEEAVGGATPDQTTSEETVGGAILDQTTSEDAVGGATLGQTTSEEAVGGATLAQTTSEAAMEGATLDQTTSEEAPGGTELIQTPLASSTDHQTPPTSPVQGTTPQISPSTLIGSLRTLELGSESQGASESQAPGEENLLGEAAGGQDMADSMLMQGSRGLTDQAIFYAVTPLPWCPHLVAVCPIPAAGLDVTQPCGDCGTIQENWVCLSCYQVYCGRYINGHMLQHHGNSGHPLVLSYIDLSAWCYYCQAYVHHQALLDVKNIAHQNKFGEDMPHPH

Histone deacetylase [15] = assay: Inhibition of HDAC in cisplatin resistant human KYSE-510 cells after 18 hrs by fluorescence assay; format: cell-based
Histone deacetylase [16] = assay: Inhibition of HDAC in cisplatin resistant human CAL27 cells after 18 hrs by fluorescence assay; format: cell-based; settings: cal-27
CAL-27 [17] = assay: Cytotoxicity against cisplatin sensitive human CAL27 cells after 72 hrs by MTT assay; format: functional, cell-based; settings: CAL-27, 72 h
CAL-27 [18] = assay: Cytotoxicity against cisplatin resistant human CAL27 cells after 72 hrs by MTT assay; format: functional, cell-based; settings: CAL-27, 72 h
Histone deacetylase [19] = assay: Inhibition of HDAC in cisplatin sensitive human MDA-MB-231 cells after 18 hrs by fluorescence assay; format: cell-based
Histone deacetylase 8 = target: T3, Histone deacetylase 8 (Homo sapiens, UniProt Q9BY41); assay: Inhibition of human HDAC8 by fluorescence assay
T3 sequence (Q9BY41 whole entry): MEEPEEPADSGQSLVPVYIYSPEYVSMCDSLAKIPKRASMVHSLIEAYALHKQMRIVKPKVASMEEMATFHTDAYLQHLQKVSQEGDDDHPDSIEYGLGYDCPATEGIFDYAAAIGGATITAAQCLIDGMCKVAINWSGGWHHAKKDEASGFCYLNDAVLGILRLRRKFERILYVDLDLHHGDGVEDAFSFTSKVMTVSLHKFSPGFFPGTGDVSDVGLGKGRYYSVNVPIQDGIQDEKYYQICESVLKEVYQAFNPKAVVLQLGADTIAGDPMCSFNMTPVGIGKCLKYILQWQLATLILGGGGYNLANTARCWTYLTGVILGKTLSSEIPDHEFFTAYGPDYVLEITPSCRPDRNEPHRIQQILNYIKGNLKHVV

Structure (SMILES)	IC50 [2]	IC50 (Histone deacetylase [3])	IC50 (Histone deacetylase [4])	IC50 (A2780 [1])	further results
O=C(CCCCCONC(=O)Nc1cnc2ccccc2c1)NO	11.6 µM	0.85 µM	1.07 µM	10.8 µM	
O=C(CCCCCONC(=O)Nc1ccccc1)Nc1ccccc1O	84.6 µM	43.9 µM	34 µM	35 µM	
O=C(CCCCCONC(=O)NNc1ccccc1)NO	42.4 µM	4.95 µM	5.86 µM	34.9 µM	
O=C(CCCCCONC(=O)c1ccc(C(F)(F)F)cc1)NO	30.8 µM	1.95 µM	2.09 µM	9.53 µM	
Cc1ccccc1NC(=O)NOCCCCCC(=O)NO	30.1 µM	8.86 µM	11.7 µM	23 µM	
Cc1cccc(C(=O)NOCCCCCC(=O)NO)c1	2.25 µM	0.9 µM	1.58 µM	2.1 µM	IC50 (Histone deacetylase [7]): 1 µM; IC50 (Histone deacetylase 1): 0.341 µM; IC50 (Histone deacetylase [8]): 1.28 µM; IC50 (Histone deacetylase 11): 2.14 µM; IC50 (Histone deacetylase 4): 0.0163 µM; IC50 (MDA-MB-231 [9]): 2.79 µM; IC50 (KYSE-510 [10]): 8.19 µM; IC50 (KYSE-510 [11]): 8.21 µM; IC50 (Histone deacetylase [12]): 2.62 µM; IC50 (MDA-MB-231 [13]): 3.81 µM; IC50 (Histone deacetylase 5): 0.00231 µM; IC50 (Histone deacetylase 2): 1.39 µM; IC50 [14]: 0.0269 µM; IC50 (Histone deacetylase [15]): 1.13 µM; IC50 (Histone deacetylase [16]): 0.88 µM; IC50 (CAL-27 [17]): 2.97 µM; IC50 (CAL-27 [18]): 3.72 µM; IC50 (Histone deacetylase [19]): 1.41 µM; IC50 (Histone deacetylase 8): 1.04 µM
Cc1ccccc1C(=O)NOCCCCCC(=O)NO	33.8 µM	15.4 µM	17.1 µM	25.6 µM	
Cc1ccc(C(=O)NOCCCCCC(=O)NO)cc1	5 µM	3.46 µM	4.21 µM	4.09 µM	
Cc1cc(C)cc(NC(=O)NOCCCCCC(=O)NO)c1	5.11 µM	4.64 µM	5.27 µM	2.43 µM	
O=C(O)CCCCCONC(=O)Nc1cccc2ccccc12	> 100 µM			> 100 µM	Activity (A2780 [5]): inactive; Activity (A2780 [6]): inactive
CC(C)c1ccc(C(=O)NOCCCCCC(=O)NO)cc1	4.96 µM	0.5 µM	0.6 µM	4.13 µM	
O=C(CCCCCONC(=O)Nc1cccc2ccccc12)NO	7.87 µM	0.9 µM	1.06 µM	7.63 µM	
CC(/C=C/C(=O)NO)=C\[C@@H](C)C(=O)c1ccc(N(C)C)cc1 [TRICHOSTATIN]	0.22 µM			0.29 µM	
O=C(O)CCCCCONC(=O)Nc1ccccc1	72.5 µM	> 100 µM	> 100 µM	23.5 µM	
Nc1ccccc1NC(=O)CCCCCONC(=O)Nc1ccccc1	86.9 µM	43.9 µM	34 µM	62.5 µM	
O=C(CCCCCONC(=O)c1ccccc1)NO	5.72 µM	1.26 µM	1.58 µM	8.33 µM	
CN(O)C(=O)CCCCCONC(=O)Nc1ccccc1	> 100 µM	> 100 µM	> 100 µM	87.9 µM	

Now from value to compound, other results behind:

IC50 [2]	IC50 (Histone deacetylase [3])	IC50 (Histone deacetylase [4])	Structure (SMILES)	IC50 (A2780 [1])	further results
> 100 µM			Cc1ccc(NC(=O)NOCCCCCC(=O)O)cc1	> 100 µM	Activity (A2780 [5]): inactive; Activity (A2780 [6]): inactive
8.8 µM	1.32 µM	1.41 µM	CC(C)(C)c1ccc(NC(=O)NOCCCCCC(=O)NO)cc1	6.34 µM	
10.2 µM	1.43 µM	1.45 µM	Cc1ccc(NC(=O)NOCCCCCC(=O)NO)cc1	8.05 µM	
58.8 µM	2.05 µM	2.86 µM	CC(C)c1ccc(NC(=O)NOCCCCCC(=O)NO)cc1	27.1 µM	
8.12 µM	5.38 µM	7.63 µM	Cc1cccc(NC(=O)NOCCCCCC(=O)NO)c1	8.33 µM	
35.2 µM	16.6 µM	15.2 µM	O=C(CCCCONC(=O)Nc1ccccc1)NO	62.6 µM	
18.2 µM	5.73 µM	6.64 µM	COc1ccc(NC(=O)NOCCCCCC(=O)NO)cc1	10.3 µM	
73.1 µM	> 100 µM	> 100 µM	O=C(O)CCCCCONC(=O)Nc1ccc(F)cc1	67.8 µM	
5.47 µM	1.71 µM	1.7 µM	O=C(CCCCCONC(=O)Nc1ccccc1)NO	8.47 µM	
> 100 µM			COc1ccc(NC(=O)NOCCCCCC(=O)O)cc1	> 100 µM	Activity (A2780 [5]): inactive; Activity (A2780 [6]): inactive
60.3 µM	2 µM	2.57 µM	O=C(CCCCCONC(=O)c1ccc(F)cc1)NO	16.4 µM	
9.34 µM	1.66 µM	2.04 µM	O=C(CCCCCONC(=O)Nc1ccc(F)cc1)NO	9.05 µM	

From ChEMBL document CHEMBL2311425, “Histone deacetylase (HDAC) inhibitors with a novel connecting unit linker region reveal a selectivity profile for HDAC4 and HDAC5 with improved activity against chemoresistant cancer cells” (J Med Chem, 2013)
